# Assay results from ChEMBL document CHEMBL4680100, “Revisiting the SAR of the Antischistosomal Aryl Hydantoin (Ro 13-3978)” (J Med Chem, 2016).
# Assays:
# Androgen receptor = target: T1, Androgen receptor (Homo sapiens, UniProt P10275)
# T1 sequence (P10275 whole entry): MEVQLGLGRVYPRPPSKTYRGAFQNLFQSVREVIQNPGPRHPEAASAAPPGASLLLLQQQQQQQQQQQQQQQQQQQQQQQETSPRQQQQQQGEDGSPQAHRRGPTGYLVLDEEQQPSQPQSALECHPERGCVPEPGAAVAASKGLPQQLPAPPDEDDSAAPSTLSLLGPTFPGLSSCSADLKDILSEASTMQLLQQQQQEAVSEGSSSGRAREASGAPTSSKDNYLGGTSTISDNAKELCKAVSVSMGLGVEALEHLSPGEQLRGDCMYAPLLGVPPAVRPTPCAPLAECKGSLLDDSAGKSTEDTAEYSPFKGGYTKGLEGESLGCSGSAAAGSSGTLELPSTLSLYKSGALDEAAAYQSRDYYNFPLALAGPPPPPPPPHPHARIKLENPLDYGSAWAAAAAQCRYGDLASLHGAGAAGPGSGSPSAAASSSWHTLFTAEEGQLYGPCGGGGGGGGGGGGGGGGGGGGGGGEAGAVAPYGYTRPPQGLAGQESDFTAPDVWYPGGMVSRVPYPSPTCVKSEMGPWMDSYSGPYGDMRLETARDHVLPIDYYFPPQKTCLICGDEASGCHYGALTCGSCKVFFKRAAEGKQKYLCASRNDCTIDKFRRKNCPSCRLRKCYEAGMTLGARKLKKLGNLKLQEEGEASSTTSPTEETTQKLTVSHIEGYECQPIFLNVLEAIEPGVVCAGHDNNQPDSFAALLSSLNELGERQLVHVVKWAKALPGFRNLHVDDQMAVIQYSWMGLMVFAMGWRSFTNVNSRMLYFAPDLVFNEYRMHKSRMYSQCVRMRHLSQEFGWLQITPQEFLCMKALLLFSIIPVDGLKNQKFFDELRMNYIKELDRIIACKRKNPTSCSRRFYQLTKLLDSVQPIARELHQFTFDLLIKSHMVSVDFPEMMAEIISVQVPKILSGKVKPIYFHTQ
# [1] = Octanol/water partition coefficient, logD of the compound at pH 7.4 by HPLC analysis
# [2] = Intrinsic clearance in mouse liver microsome in presence of NADPH-regenerating system incubated over 60 mins by LC-MS analysis; conditions: microsomes, 1 h
# [3] = Intrinsic clearance in human liver microsome in presence of NADPH-regenerating system incubated over 60 mins by LC-MS analysis; conditions: microsomes, 1 h
# Schistosoma mansoni = experiment: Antischistosomal activity against Schistosoma mansoni infected in NMRI mouse assessed as reduction in total worm burden at 100 mg/kg, po administered as single dose starting on day 49 post-infection and measured at 28 days post treatment relative to control; type: functional; parameters: scale not given: the % may be the effect or the level left; conditions: time 28 day
# In short: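 S. mansoni-infected NMRI mice treated on day 49 post-infection with a single oral dose, dissolved or suspended in 7% v/v Tween 80, 3% v/v ethanol (10 mL/kg), five mice per group. Sacrificed and dissected 28 d post-treatment; worms counted to give total worm burden reduction versus untreated controls. Kruskal–Wallis test on medians, treatment versus control.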
# Albumin = Albumin (Homo sapiens, UniProt P02768); experiment: Protein binding in immobilized human serum albumin by HPLC analysis; type: ADME; conditions: isolated protein
# In short: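 Binding estimated from gradient HPLC retention on a human albumin column, correlated against standard compounds of known protein binding.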
# L6 = experiment: Cytotoxicity against rat L6 cells assessed as reduction in cell viability at up to 30 uM; type: cell-based
# [4] = Kinetic solubility of the compound in 0.01 M HCl at pH 2 by nephelometry; type: physicochemical; conditions: read-out: Kinetic_solubility
# [5] = Kinetic solubility of compound at pH 6.5 phosphate buffer by nephelometry; type: physicochemical; conditions: read-out: Kinetic_solubility
# Albumin, sequence (P02768 whole entry): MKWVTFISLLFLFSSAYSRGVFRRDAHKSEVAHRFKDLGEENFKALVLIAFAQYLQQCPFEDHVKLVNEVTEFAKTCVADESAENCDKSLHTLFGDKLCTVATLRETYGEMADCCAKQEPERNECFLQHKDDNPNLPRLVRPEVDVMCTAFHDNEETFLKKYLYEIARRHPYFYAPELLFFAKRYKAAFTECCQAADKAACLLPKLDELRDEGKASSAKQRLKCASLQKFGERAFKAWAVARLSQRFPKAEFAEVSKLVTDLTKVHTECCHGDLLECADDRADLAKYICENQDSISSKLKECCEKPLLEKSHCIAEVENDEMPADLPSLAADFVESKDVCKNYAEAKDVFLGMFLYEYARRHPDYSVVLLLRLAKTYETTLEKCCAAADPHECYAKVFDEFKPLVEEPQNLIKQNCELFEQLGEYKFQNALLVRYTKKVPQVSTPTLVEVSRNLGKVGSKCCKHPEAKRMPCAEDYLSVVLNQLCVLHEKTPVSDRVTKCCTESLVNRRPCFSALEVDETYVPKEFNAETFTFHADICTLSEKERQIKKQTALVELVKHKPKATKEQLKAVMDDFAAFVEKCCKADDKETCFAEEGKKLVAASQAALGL
SMILES,IC50 (Androgen receptor) [µM],logD [1],CLH [2] [µL/min/mg],CLH [3] [µL/min/mg],Activity (Schistosoma mansoni) [%],PPB (Albumin) [%],Activity (L6),solubility kinetic [4] [µg/mL],solubility kinetic [5] [µg/mL]
CC1(C)CN(c2ccc(F)c(C(F)(F)F)c2)C(=O)N1,8.1,3.2,30,< 7,59,78.3,Non-Toxic,12.5,12.5
CC1(C)NC(=O)N(c2ccc(F)c(C#N)c2)C1=O,3.7,1.7,< 7,< 7,10,14.6,Non-Toxic,> 100,> 100
CC1(C)CNC(=O)N(c2ccc(F)c(C(F)(F)F)c2)C1=O,6.9,2.5,15,9,19,21.5,Non-Toxic,12.5,12.5
CC1(CO)NC(=O)N(c2ccc(F)c(C(F)(F)F)c2)C1=O (stereo not drawn),4.8,1.9,< 7,< 7,0,34.3,Non-Toxic,25,25
O=C(C1CCCCC1)N1CC(=O)N2CCc3ccccc3C2C1 (stereo not drawn) [PRAZIQUANTEL],–,3,–,–,18,–,–,> 100,> 100
CC1(C)NC(=O)N(c2ccnc3ccccc23)C1=O,1.3,1.2,< 7,< 7,17,16.9,Non-Toxic,> 100,> 100
CC1(C)NC(=O)N(Cc2ccc(F)c(C(F)(F)F)c2)C1=O,4.2,2.9,11,17,56,82.1,Non-Toxic,50,> 100
O=C1CNC(=O)N1c1ccc(F)c(C(F)(F)F)c1,0.26,2,13,< 7,0,43.6,Non-Toxic,> 100,> 100
CC1(C)C(=O)N(c2ccc(F)c(C(F)(F)F)c2)C(=O)N1S(=O)(=O)c1ccccc1,4.3,4.6,160,210,44,96.1,Non-Toxic,< 1.6,< 1.6
CC1(C)NC(=O)N(c2cccc(C(F)(F)F)c2)C1=O,6,2.5,< 7,< 7,80,49.3,Non-Toxic,> 100,> 100
CC1(C)OC(=O)N(c2ccc(F)c(C(F)(F)F)c2)C1=O,2.1,3.7,12,12,11,58.1,Non-Toxic,3.1,3.1
CC1(C)NC(=O)N(c2ccc(Cl)c(C(F)(F)F)c2)C1=O,1.3,3,< 7,< 7,75,79.6,Non-Toxic,> 100,> 100
CC1(C)NC(=O)N(c2cccnc2)C1=O,9.6,0.2,< 7,< 7,38,6.6,Non-Toxic,> 100,> 100
CC1(C)C(=O)N(c2ccc(F)c(C(F)(F)F)c2)C(=O)N1S(C)(=O)=O,6.3,3.8,< 7,< 7,19,66,Non-Toxic,1.6,1.6
CC1(C)C(=O)NC(=O)N1c1ccc(F)c(C(F)(F)F)c1,2.8,2.5,< 7,< 7,0,67.1,Non-Toxic,25,25
CC1(C)NC(=O)N(c2ccncc2)C1=O,3.8,–,11,< 7,1.8,6.7,Non-Toxic,50,> 100
O=C1NC2(CCCCC2)C(=O)N1c1ccc(F)c(C(F)(F)F)c1,4.2,3.5,122,25,42,74.9,Non-Toxic,3.1,3.1
CC1(C)NC(=O)C(c2ccc(F)c(C(F)(F)F)c2)C1=O (stereo not drawn),> 10,0.5,< 7,< 7,0,93.3,Non-Toxic,25,> 100
CC1(C)NC(=O)N(c2ccc(C(F)(F)F)nc2)C1=O,> 10,1.8,< 7,< 7,0,18.3,Non-Toxic,> 100,> 100
O=C1C2CCCN2C(=O)N1c1ccc(F)c(C(F)(F)F)c1 (stereo not drawn),3.5,3,144,30,0,46,Non-Toxic,25,25
CC1(C)NC(=O)N(c2ccc([N+](=O)[O-])c(C(F)(F)F)c2)C1=O [NILUTAMIDE],–,3,< 7,< 7,31,70.3,–,50,50
CC1(C)C(=O)N(c2ccc(F)c(C(F)(F)F)c2)C(=O)N1CC#N,0.29,3.4,–,–,91,48.2,Non-Toxic,25,25
